Data published in article PMC2913404 (Neurobiology of disease, 2010).
Positions of bridges follow the written chain, without caps; N, C: chain ends. Residues, ends and D or L forms follow the SMILES beside them. *: point of attachment. Biotin = O=C1N[C@H]2[C@H](CS[C@H]2CCCCC(=O)*)N1

Assays:
[1] = test system: Aβ1–40 peptide (amyloid aggregation); assay: Thioflavin T amyloid formation assay, Aβ1–40; format: biochemical; conditions: Aβ1–40 50µM + peptide 50µM, 5 days, 37°C, n=3 (Fig 1C)
Procedure, shortened: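 Aβ1–40 (50 µM; stored frozen in DMSO) was mixed with equimolar test peptide (50 µM) and incubated 5 days at 37°C until amyloid formation saturated. Thioflavin T was then added, and signal was read at 490 nm with excitation at 445 nm.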

[2] = test system: Aβ1–42 peptide (amyloid aggregation); assay: Thioflavin T amyloid formation assay, Aβ1–42; format: biochemical; conditions: Aβ1–42 50µM + peptide 50µM, 5 hours, 37°C, n=3 (Fig 1C)
Procedure, shortened: (§1)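 Aβ1–40 or Aβ1–42 (50 µM) was mixed equimolar with peptide (50 µM) at 37°C until amyloid formation saturated: 5 days for Aβ1–40, 5 hours for Aβ1–42. Time courses set the read point. Thioflavin T was then added and read at 490 nm with excitation at 445 nm. Aβ alone served as positive control; peptide alone was read as background.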

[3] = Self-aggregation of SDPM1 by Thioflavin T; format: physicochemical; conditions: SDPM1 added alone, over time
[4] = test system: Aβ1–42 peptide; assay: Amyloid trapping assay, SDS-PAGE and Aβ1–40/42 immunoblot; format: biochemical; conditions: SDS-PAGE/immunoblot after mixing with Aβ1–42 (Fig 1G, 1H)
Procedure, shortened: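 Aβ1–42 (50 µM) incubated with equimolar test peptide (50 µM) or 1:500 immune serum for 5 h at 37°C. A subset of mixtures was boiled in SDS with reducing agent and run on 10–20% Tris-tricine gels, then transferred to nitrocellulose. Blots were blocked in TBST/5% milk and probed with rabbit anti-Aβ1–40/42 at 1:10,000 in TBST/2.5% milk.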

[5] = test system: low molecular weight Aβ amyloid from COS7 cells transfected with APPswe; assay: Precipitation from APPswe-transfected COS7 lysates; format: binding, human; conditions: COS7 lysate 1mg; antibody 10µg or biotin-SDPM1 50µg (Fig 1I, S1A)
Procedure, shortened: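 COS7 cells grown in DMEM/10% FCS were transfected at 40% confluence with V5-tagged human APP695, wild type or Swedish. At 48 h cells were lysed in 1% NP40/0.1% SDS/deoxycholate/EDTA buffer with protease inhibitors, sonicated and cleared at 16000g. Lysate (1 mg) was incubated overnight at 4°C with antibody (10 µg) or biotinylated peptide (50 µg), the latter captured on streptavidin agarose. Precipitates were analysed by SDS-PAGE and Aβ immunoblot.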

[6] = test system: SDPM1 / SDPM2 peptide; assay: Serum antibody titer to SDPM1/SDPM2 after immunization; format: in vivo, mouse; conditions: for SDPM1-specific antibody titer (SDPM1 minus SDPM2 titer): average, SEM, n=7–12 animals (Fig 2A); for antibody titers to SDPM1 and SDPM2: young (5 to 12 months), end of experiment (S2A)
[7] = test system: Aβ amyloid; assay: Serum antibody titer to Aβ amyloid after immunization; format: in vivo, mouse; conditions: for Aβ amyloid antibody titer: young, significant vs Mock (Fig 2C)
[8] = test system: fibrillar Aβ amyloid plaques in APPswePSEN1(A246E) mouse brain; assay: Amyloid plaque burden, number and area; format: in vivo
[9] = test system: Aβ1–40/1–42 in APPswePSEN1(A246E) mouse brain; assay: Aβ1–40/1–42 immunostaining of brain; format: in vivo; conditions: for Aβ1–40/42 immunostaining signal, % of control: young, with adjuvant
Procedure, shortened: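 After monthly s.c. streptavidin-peptide conjugate immunization with adjuvant, brains were collected after PBS exsanguination and bisected, then snap-frozen or fixed overnight in 2% paraformaldehyde. Some sagittal sections were pretreated with 90% formic acid for 4 min. Sections were blocked 2 h in 10% goat serum, given rabbit anti-Aβ1–40/42 overnight at 4°C, then Cy3 secondary for 1 h. Eight to twelve sections 80 µm apart were imaged at 10X with a fixed threshold.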

[10] = test system: Aβ1–40 in APPswePSEN1(A246E) mouse brain; assay: Aβ1–40 brain peptide level; format: in vivo; conditions: with adjuvant
Procedure, shortened: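 Transgenic mice received monthly subcutaneous injections of biotinylated test peptide (100 µg) conjugated overnight at 4°C to 25 µg streptavidin in TBS, emulsified 1:1 with adjuvant. TiterMax Gold was used first, then Freund's incomplete. Schedules ran 5–12 months (8 injections) or 12–18 months (7). Mock controls got TBS plus adjuvant. Brain Aβ1–40 ELISA was read at 450 nm against peptide standard curves and reported as µg/g wet brain weight.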

[11] = test system: Aβ1–42 in APPswePSEN1(A246E) mouse brain; assay: Aβ1–42 brain peptide level; format: in vivo; conditions: with adjuvant
[12] = test system: Aβ amyloid species in APPswePSEN1(A246E) cortex; assay: Aβ/APP immunoblot of soluble cortex fraction; format: in vivo, mouse; conditions: immunoblot (Fig 3G)
[13] = test system: APPswePSEN1(A246E) mice; assay: Morris water maze; format: in vivo, mouse
[14] = test system: APPswePSEN1(A246E) mouse brain; assay: Brain inflammation immunostaining; format: in vivo; conditions: young and old; for reduction of CD68 immunostaining: significant (Fig 5D); for GFAP staining signal: with adjuvant (Fig 5C); for Iba1 staining signal: with adjuvant (Fig 5E)
[15] = test system: monovalent Aβ1–40 peptide; conditions: ref Kang et al., 2003; cited from earlier work
[16] = test system: monovalent Aβ1–42 peptide; conditions: ref Kang et al., 2003; cited from earlier work
[17] = test system: amyloid plaques in AD brain; conditions: ref Kang et al., 2003; cited from earlier work
[18] = test system: Aβ amyloid (Aβ1–40 or Aβ1–42); assay: Thioflavin T amyloid formation assay, Aβ form not distinguished; format: biochemical; conditions: peptide 50µM + Aβ1–40 or Aβ1–42 50µM, 37°C, n=3 (Fig 1C)
Procedure, shortened: as §1

[19] = old, in most instances (Fig 3D–F)
[20] = young, in all instances, n=7–12 animals (Fig 3A–C)
[21] = young, soluble and insoluble, cortex, hippocampus (Fig 3A, B)

Compound: CC(C)C[C@@H]1NC(=O)[C@H](CCCNC(=N)N)NC(=O)[C@H](Cc2c[nH]c3ccccc23)NC(=O)[C@H](CCCNC(=N)N)NC(=O)CNC(=O)CNC(=O)[C@H](CCCCN)NC(=O)CNC(=O)[C@H](Cc2c[nH]c3ccccc23)NC(=O)[C@H](CC(=O)O)NC(=O)[C@@H](NC(=O)[C@H](CCC(=O)O)NC(=O)[C@H](C)NC(=O)CCCC[C@@H]2SC[C@@H]3NC(=O)N[C@@H]32)CSSC[C@@H](C(=O)NCC(=O)N2CCC[C@H]2C(=O)O)NC(=O)[C@H](C)NC(=O)[C@H](CCC(=O)O)NC(=O)[C@H]([C@@H](C)O)NC(=O)[C@H](CCCCN)NC(=O)CNC(=O)[C@H](CO)NC(=O)[C@H](C)NC(=O)CNC(=O)[C@@H]2CCCN2C(=O)[C@H](Cc2c[nH]c3ccccc23)NC1=O [SDPM1] (Biotin-AECDWGKGGRWRLWPGASGKTEACGP-OH; disulfide 3-24; C-terminus assumed)
- inhibition of amyloid aggregation [1]: over 60%
- inhibition of amyloid aggregation [2]: over 60%
- Thioflavin T signal of peptide alone (amyloid self-formation) [3]: did not lead to development of increased Thioflavin T signal over time
- effect on high MW Aβ aggregate formation [4]: reduced formation of high molecular weight (MW) Aβ aggregates
- size of trapped Aβ forms (trimers and tetramers) [4]: 12–16 kDa
- precipitation of low MW Aβ amyloid from APPswe cells [5]: tetramer Aβ amyloid precipitated from APPswe-transfected cells
- SDPM1-specific antibody titer (SDPM1 minus SDPM2 titer) ([6]; old (12 to 18 months), with adjuvant): 29 ± 6 µg/mL
- predominant antibody subtype ([6]; with adjuvant, young and old (Fig 2B)): IgG1
- antibody titers to SDPM1 and SDPM2 ([6]; without adjuvant): 2 to 15 µg/mL
- antibody titers to SDPM1 and SDPM2 vs without adjuvant ([6]; young, with adjuvant (S2A)): increased titers to SDPM1 and SDPM2
- SDPM1 titers relative to SDPM2 titers ([6]; young, without adjuvant (S2A)): increased SDPM1 titers relative to SDPM2
- SDPM1-specific antibody titer (SDPM1 minus SDPM2 titer) ([6]; young, without adjuvant): 5 ± 1 µg/mL
- Aβ amyloid (Aβ1–40/42) antibody titer ([7]; old, with adjuvant, Mock 11±6µg/mL, did not reach statistical significance (Fig 2C)): 23 ± 7 µg/mL
- Aβ amyloid antibody titer ([7]; with adjuvant, Mock 5±2µg/mL): 21 ± 7 µg/mL
- Aβ amyloid antibody titer ([7]; without adjuvant, Mock 1±1 µg/mL): 5 ± 1 µg/mL
- Thioflavin S staining of fibrillar amyloid (images) ([8]; hippocampus and cortex (Fig 2D, S3–4), similar with Congo Red (not shown)): dramatically reduced
- amyloid plaque burden, plaque number, plaque area, Thioflavin S staining ([8]; old, s.c. once a month with adjuvant, 12 to 18 months (Fig 2E–G, S2B)): highly significant reductions in amyloid plaque burden, plaque number, plaque area, and Thioflavin S staining
- Aβ1–40/42 immunostaining signal, % of control ([9]; cortex): 25±6%
- Aβ1–40/42 immunostaining signal, % of control ([9]; hippocampus): 14±3%
- Aβ1–40/42 staining signal ([9]; old, with adjuvant (S2C)): also reduced in old mice
- reduction in Aβ1–40 peptide level [10, 19]: greater than 50%
- Aβ1–40 cerebellum level ([10]; young, cerebellum (Fig 3C)): significantly reduced
- reduction in Aβ1–40 peptide level [10, 20]: greater than 50%
- Aβ1–40 brain level, significance of reduction [10, 21]: significant reduction in both soluble and insoluble Aβ1–40 and Aβ1–42
- reduction in Aβ1–42 peptide level [11, 19]: greater than 50%
- reduction in Aβ1–42 peptide level ([11]; old, insoluble fraction, cortex (Fig 3D)): 65–75%
- reduction in Aβ1–42 peptide level ([11]; old, insoluble fraction, hippocampus (Fig 3E)): 65–75%
- reduction in Aβ1–42 peptide level [11, 20]: greater than 50%
- Aβ1–42 brain level, significance of reduction [11, 21]: significant reduction in both soluble and insoluble Aβ1–40 and Aβ1–42
- high and low MW Aβ amyloid species [12]: large reductions in both high and low MW Aβ amyloid species
- escape latency ([13]; old (12 to 18 mo), with adjuvant (Fig 4D)): no improvement
- probe test ([13]; old (12 to 18 mo), with adjuvant (Fig 4E)): no improvement
- probe test, time in platform quadrant ([13]; young (5 to 12 mo), with adjuvant (Fig 4B)): improved significantly compared to controls, spending almost the same amount of time in the appropriate quadrant as WT animals
- reduction of CD68 immunostaining ([14]; cortex, with adjuvant): ≥ 50%
- reduction of CD68 immunostaining ([14]; hippocampus, with adjuvant): ≥ 50%
- GFAP staining signal [14]: no significant changes
- Iba1 staining signal [14]: no significant changes
- CD3, CD4, CD8, B220 brain parenchymal staining ([14]; with adjuvant, not shown): no evidence for brain parenchymal staining
- binding to monovalent Aβ1–40 peptide [15]: does not bind monovalent Aβ1–40 or Aβ1–42 peptide
- binding to monovalent Aβ1–42 peptide [16]: does not bind monovalent Aβ1–40 or Aβ1–42 peptide
- binding to amyloid plaques in AD brain [17]: most efficacious in binding amyloid plaques in AD brain

Compound: DWGKGGRWRLWPGASGKTEA [SDPM2]
- Thioflavin T signal decrease [18]: no significant decrease in Thioflavin T signal
- effect on high MW Aβ aggregate formation [4]: had no effect on Aβ amyloid formation in vitro
- SDPM1-specific antibody titers ([6]; any condition (Fig 2A)): never showed SDPM1-specific antibody titers under any conditions
- antibody titers to SDPM1 and SDPM2 ([6]; without adjuvant): 2 to 15 µg/mL
- Aβ staining levels vs mock-immunized ([9]; S2C): not significantly reduced, though it trended downward compared to mock-immunized animals
- GFAP staining signal [14]: no significant changes
- Iba1 staining signal [14]: no significant changes
